Source: ChEMBL document CHEMBL1124451, “[(1H-imidazol-1-yl)methyl]- and [(3-pyridinyl)methyl]pyrroles as thromboxane synthetase inhibitors” (J Med Chem, 1989)

How the values were obtained:
[1] = biological target: T1, Thromboxane-A synthase (Homo sapiens) (UniProt P24557); experiment: Relative potency of thromboxane A2 synthetase as reduced ADP-induced aggregation of human platelet rich plasma compared to dazoxiben; type: functional, cell-free
T1 sequence (whole entry): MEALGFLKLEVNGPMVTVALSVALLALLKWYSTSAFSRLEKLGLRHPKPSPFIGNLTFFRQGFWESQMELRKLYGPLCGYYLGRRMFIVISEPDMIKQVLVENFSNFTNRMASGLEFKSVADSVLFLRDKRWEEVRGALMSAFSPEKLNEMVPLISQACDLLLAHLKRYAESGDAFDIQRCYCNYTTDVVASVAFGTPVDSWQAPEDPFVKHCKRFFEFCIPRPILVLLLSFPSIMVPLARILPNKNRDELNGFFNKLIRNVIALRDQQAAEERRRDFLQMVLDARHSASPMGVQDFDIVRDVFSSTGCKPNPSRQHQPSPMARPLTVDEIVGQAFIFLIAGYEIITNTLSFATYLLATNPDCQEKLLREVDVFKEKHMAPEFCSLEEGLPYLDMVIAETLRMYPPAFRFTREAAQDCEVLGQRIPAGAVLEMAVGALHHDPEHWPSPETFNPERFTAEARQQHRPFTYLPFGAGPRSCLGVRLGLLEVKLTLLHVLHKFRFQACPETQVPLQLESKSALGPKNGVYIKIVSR

Rattus norvegicus = experiment: Effect of perorally administered compound on systolic blood pressure and proteinuria was studied with a 5/6 renal ablated rat as a model of progressive injury; type: functional, Artery
Outline: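 Male Munich Wistar rats (200-270 g) with 5/6 renal ablation were dosed in drinking water from 1 week post-surgery at 68, 205 or 410 mg/kg/day; controls received water. Conscious systolic pressure measured weekly by tail cuff. 24-h urinary protein measured every 2 weeks by the sulfosalicylic acid method.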

Homo sapiens [2] = species: Homo sapiens; experiment: Relative potency to inhibit ADP-induced aggregation of human platelet rich plasma compared to that of dazoxiben, in vitro using pig aortal microsomes.; type: functional; settings: Aorta
Homo sapiens [3] = species: Homo sapiens; experiment: In vitro inhibition of ADP-induced aggregation of human platelet rich plasma in the presence of pig aortal microsomes.; type: functional; settings: Aorta
Outline: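 Human citrated blood (0.38% citrate final), PRP by centrifugation at 200g, room temperature. Drug added to 1.0 mL PRP, 2 min at 37 °C with stirring (500 rpm), then pig aortal microsomes 3 min; microsome amount set by the dazoxiben standard. Aggregation induced by 5 μM ADP (final), read turbidimetrically.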

Mus musculus [4] = experiment: Activity at 10 mg/kg […] against mortality in a pulmonary thromboembolism model in mice (10 animals) at -5h following oral administration; type: functional
Outline: (§1)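 Male Swiss-Webster mice (22-26 g), 10 per group (one group of 9); test material given po in 0.2 mL CMC at -1, -3, -5 or -18 h before challenge. At hour 0, collagen extract plus epinephrine hydrochloride given iv via tail vein in 0.9% saline. The collagen amount was titrated per lot to 90-100% mortality in vehicle controls. Readout: % surviving at 24 h.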

Mus musculus [5] = experiment: Activity at 25 mg/kg given intravenously against mortality in a pulmonary thromboembolism model in mice (9 animals) at -3h; type: functional; settings: route intravenous
Outline: (§2)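 Male Swiss-Webster mice (22-26 g); test material given iv in 0.2 mL CMC before challenge (mostly at -3 h, one group at -1 h). At hour 0, collagen extract plus epinephrine hydrochloride given iv in 0.2 mL 0.9% saline via tail vein. The collagen amount was set per lot as the minimum giving 90-100% mortality in CMC-vehicle controls. Readout: % surviving at 24 h.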

Mus musculus [6] = experiment: Activity at 10 mg/kg […] against mortality in a pulmonary thromboembolism model in mice (10 animals) at -1h following oral administration; type: functional; outline: as §1
Mus musculus [7] = experiment: Activity at 10 mg/kg […] against mortality in a pulmonary thromboembolism model in mice (10 animals) at -7h following oral administration; type: functional
Mus musculus [8] = experiment: Activity at 10 mg/kg […] against mortality in a pulmonary thromboembolism model in mice (10 animals) at -18h following oral administration; type: functional; outline: as §1
Mus musculus [9] = experiment: Activity at 10 mg/kg given intravenously against mortality in a pulmonary thromboembolism model in mice (10 animals) at -1h; type: functional; settings: route intravenous; outline: as §2
Mus musculus [10] = experiment: Activity at 10 mg/kg […] against mortality in a pulmonary thromboembolism model in mice (10 animals) at -3h following oral administration; type: functional; outline: as §1
Homo sapiens [11] = species: Homo sapiens; experiment: In vitro inhibition of ADP-induced aggregation of human platelet rich plasma in the presence of pig aortal microsomes, at 5*10e-6 M compound concentration.

Structure (SMILES): Cn1c(/C=C/C(=O)O)ccc1Cn1ccnc1
- Relative potency [1]: 0.75

Structure (SMILES): CCOC(=O)[C@H](CCc1ccccc1)N[C@@H](C)C(=O)N1CCC[C@H]1C(=O)O
- ED (Rattus norvegicus): 4 mg/kg

Structure (SMILES): CCOC(=O)/C=C\c1ccc(Cn2ccnc2)n1C
- Relative potency (Homo sapiens [2]): 0.25
- IC50 (Homo sapiens [3]): 8.9 µM

Structure (SMILES): C/C(=C\c1cc(Cn2ccnc2)n(C)c1)C(=O)O
- Relative potency [1]: 1.3

Structure (SMILES): O=C(O)c1ccc(OCCn2ccnc2)cc1 [DAZOXIBEN]
- survival at 10 mg/kg (Mus musculus [4]): 20%
- survival at 25 mg/kg (Mus musculus [5]): 67%
- IC50 (Homo sapiens [3]): 2.28 µM
- survival at 10 mg/kg (Mus musculus [6]): 50%
- survival at 10 mg/kg (Mus musculus [7]): 20%
- survival at 10 mg/kg (Mus musculus [8]): 10%
- survival at 10 mg/kg (Mus musculus [9]): 30%
- survival at 10 mg/kg (Mus musculus [10]): 40%

Structure (SMILES): CCOC(=O)/C(C)=C\c1ccc(Cc2cccnc2)n1C
- inhibition (Homo sapiens [11]): 49%

Structure (SMILES): Cn1cc(/C=C/C(=O)O)cc1Cn1ccnc1
- Relative potency [1]: 0.62
